# The source made the active and inactive calls. The calls are words filed in the database; no cut-off is given here.
# Experiments:
# [1] = system: HCT-8; assay: Cytotoxicity against human HCT8 cells by MTT assay; assay type: functional, cell-based
# In short: (§1)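 MTT assay on five human tumour lines: HT-29 colon carcinoma, HCT-8 ileocecal adenocarcinoma, Bel-7402 hepatoma, A549 non-small cell lung carcinoma and MCF-7 breast carcinoma.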
# [2] = system: A549; assay: Cytotoxicity against human A549 cells by MTT assay; assay type: functional, cell-based; in short: as §1
# [3] = system: MCF7; assay: Cytotoxicity against human MCF7 cells by MTT assay; assay type: functional, cell-based; in short: as §1
# [4] = system: HT-29; assay: Cytotoxicity against human HT-29 cells by MTT assay; assay type: functional, cell-based; in short: as §1
# [5] = system: Bel-7402; assay: Cytotoxicity against human Bel7402 cells by MTT assay; assay type: functional, cell-based; in short: as §1
# [6] = target: T1, DNA topoisomerase 1 (Homo sapiens) (UniProt P11387); assay: Inhibition of topoisomerase 1 assessed as conversion of supercoiled DNA to open circular DNA at 100 uM
# T1 sequence (whole entry): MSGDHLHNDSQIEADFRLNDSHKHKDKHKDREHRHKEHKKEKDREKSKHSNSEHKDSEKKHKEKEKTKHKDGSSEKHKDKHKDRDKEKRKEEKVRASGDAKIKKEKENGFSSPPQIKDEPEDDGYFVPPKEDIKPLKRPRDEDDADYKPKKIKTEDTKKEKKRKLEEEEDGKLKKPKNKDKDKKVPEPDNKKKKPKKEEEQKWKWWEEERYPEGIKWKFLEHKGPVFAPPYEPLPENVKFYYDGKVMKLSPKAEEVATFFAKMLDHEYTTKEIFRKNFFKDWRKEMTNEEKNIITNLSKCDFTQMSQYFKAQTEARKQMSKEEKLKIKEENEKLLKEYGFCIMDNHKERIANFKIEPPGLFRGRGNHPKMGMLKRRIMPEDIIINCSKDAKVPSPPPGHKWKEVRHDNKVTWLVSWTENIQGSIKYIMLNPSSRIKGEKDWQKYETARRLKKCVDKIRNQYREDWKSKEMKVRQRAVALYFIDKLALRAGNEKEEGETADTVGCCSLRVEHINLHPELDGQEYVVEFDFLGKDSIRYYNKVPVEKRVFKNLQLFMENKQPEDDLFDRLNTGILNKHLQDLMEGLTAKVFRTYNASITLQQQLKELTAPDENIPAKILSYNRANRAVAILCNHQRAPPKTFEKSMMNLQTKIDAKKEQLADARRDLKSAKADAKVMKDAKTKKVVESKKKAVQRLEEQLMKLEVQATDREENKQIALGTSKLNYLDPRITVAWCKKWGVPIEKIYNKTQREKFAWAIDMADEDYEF
# In short: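 A commercial TOPO I drug screening kit was used with a supercoiled plasmid DNA substrate. Activity was read as conversion of supercoiled DNA (Form I) to open circular DNA, with camptothecin as reference inhibitor.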
# [7] = system: HT-29; assay: Decrease in topoisomerase 1 expression in human HT-29 cells at 20 uM after 24 hrs relative to control; assay type: functional, cell-based
# In short: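 TOPO I protein level in HT-29 cells was probed after 24 h incubation by the common protocols with a commercial TOPO I antibody. Levels were compared with a control group.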
# [8] = system: HT-29; assay: Cell cycle arrest in human HT-29 cells assessed as accumulation of Sub-G1 phase at 20 uM after 24 hrs by flow cytometry relative to control; assay type: functional
# In short: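 HT-29 cells were exposed for 24 h. Apoptosis was scored by flow cytometry as the percentage of cells in the Sub-G1 phase, compared against an untreated control group.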
Activity [6],SMILES,IC50 [1] [µM],IC50 [2] [µM],IC50 [3] [µM],IC50 [4] [µM],IC50 [5] [µM],Activity [7],Activity [8] [%]
,COC(=O)C(Cc1ccccc1)NC(=O)Cn1c2ccccc2c2c3c(c4c5ccccc5[nH]c4c21)C(=O)N(C)C3=O (configuration not stated),> 10,> 10,> 10,> 10,> 10,,
,CN1C(=O)c2c(c3c4ccccc4n(CC(=O)NC(Cc4ccccc4)C(=O)O)c3c3[nH]c4ccccc4c23)C1=O (configuration not stated),> 10,> 10,> 10,> 10,> 10,,
,COC(=O)C(CC(C)C)NC(=O)Cn1c2ccccc2c2c3c(c4c5ccccc5[nH]c4c21)C(=O)N(C)C3=O (configuration not stated),> 10,> 10,> 10,> 10,> 10,,
,CC(NC(=O)Cn1c2ccccc2c2c3c(c4c5ccccc5[nH]c4c21)C(=O)N(C)C3=O)C(=O)O (configuration not stated),> 10,> 10,> 10,> 10,> 10,,
Active,CCN1CCN(C(=O)C(Cc2ccccc2)NC(=O)Cn2c3ccccc3c3c4c(c5c6ccccc6[nH]c5c32)C(=O)N(C)C4=O)CC1 (configuration not stated),1.09,1.86,1.91,2.88,1.91,Active,10.3
,CN1C(=O)c2c(c3c4ccccc4n([C@@H]4O[C@H](CO)[C@@H](O)[C@H](O)[C@H]4O)c3c3[nH]c4ccccc4c23)C1=O,> 10,> 10,> 10,7.44,6.68,,
,CN1C(=O)c2c(c3c4ccccc4n(CC(=O)NCC(=O)O)c3c3[nH]c4ccccc4c23)C1=O,> 10,> 10,> 10,> 10,> 10,,
,CC(NC(=O)Cn1c2ccccc2c2c3c(c4c5ccccc5[nH]c4c21)C(=O)N(C)C3=O)C(=O)N1CCOCC1 (configuration not stated),> 10,> 10,> 10,> 10,> 10,,
,COC(=O)C(NC(=O)Cn1c2ccccc2c2c3c(c4c5ccccc5[nH]c4c21)C(=O)N(C)C3=O)C(C)C (configuration not stated),> 10,> 10,> 10,> 10,> 10,,
,COC(=O)CNC(=O)Cn1c2ccccc2c2c3c(c4c5ccccc5[nH]c4c21)C(=O)N(C)C3=O,> 10,2.13,2.23,2.88,> 10,,
,CC(C)C(NC(=O)Cn1c2ccccc2c2c3c(c4c5ccccc5[nH]c4c21)C(=O)N(C)C3=O)C(=O)O (configuration not stated),> 10,> 10,> 10,> 10,> 10,,
,CC(C)CC(NC(=O)Cn1c2ccccc2c2c3c(c4c5ccccc5[nH]c4c21)C(=O)N(C)C3=O)C(=O)O (configuration not stated),> 10,> 10,> 10,> 10,> 10,,
Active,CC(C)C(NC(=O)Cn1c2ccccc2c2c3c(c4c5ccccc5[nH]c4c21)C(=O)N(C)C3=O)C(=O)N1CCOCC1 (configuration not stated),> 10,5.11,> 10,2.66,> 10,Active,2.49
,COC(=O)C(C)NC(=O)Cn1c2ccccc2c2c3c(c4c5ccccc5[nH]c4c21)C(=O)N(C)C3=O (configuration not stated),> 10,> 10,> 10,> 10,> 10,,
Active,CCN1CCN(C(=O)C(CC(C)C)NC(=O)Cn2c3ccccc3c3c4c(c5c6ccccc6[nH]c5c32)C(=O)N(C)C4=O)CC1 (configuration not stated),> 10,7.94,2.44,3.48,> 10,Active,8.86
Active,CC(C)CC(NC(=O)Cn1c2ccccc2c2c3c(c4c5ccccc5[nH]c4c21)C(=O)N(C)C3=O)C(=O)N1CCN(C)CC1 (configuration not stated),> 10,1.84,1.94,1.26,2.23,Active,14.33

# Reference: ChEMBL document CHEMBL1154523, “Design and synthesis of N-methylmaleimide indolocarbazole bearing modified 2-acetamino acid moieties as Topoisomerase I inhibitors” (Bioorg Med Chem Lett, 2009)
